In ChEMBL document CHEMBL1138528, “Discovery of tetrasubstituted imidazolines as potent and selective neuropeptide Y Y5 receptor antagonists: reduced human ether-a-go-go related gene potassium channel binding affinity and potent antiobesity effect” (J Med Chem, 2009):
The source made the active and inactive calls. No cut-off for these calls is given here.

What was measured:
[1] = test system: Mus musculus; experiment: Reduction in body weight in moderately high fat diet-induced obese Y5 receptor-deficient mouse model at 3 mg/kg, po BID 15 days; format: functional, organism-based; set-up: dose 3 mg/kg
[2] = Cmax in Beagle dog at 2 mg/kg, iv; format: ADME, organism-based, Canis lupus familiaris; set-up: dose 2 mg/kg, route intravenous; conditions: in vivo
[3] = test system: Canis familiaris; experiment: Cardiotoxicity in Beagle dog assessed as adverse events at 2 mg/kg, iv; format: toxicity, organism-based, Canis lupus familiaris; set-up: dose 2 mg/kg, route intravenous; conditions: in vivo
[4] = test system: Canis familiaris; experiment: Cardiotoxicity in Beagle dog assessed as change in mean arterial pressure at 5 mg/kg, iv; format: toxicity, organism-based, Canis lupus familiaris, Artery; set-up: dose 5 mg/kg, route intravenous; conditions: in vivo
[5] = test system: Canis familiaris; experiment: Cardiotoxicity in Beagle dog assessed as change in left ventricular systolic pressure at 5 mg/kg, iv; format: toxicity, organism-based, Canis lupus familiaris, Heart left ventricle; set-up: dose 5 mg/kg, route intravenous; conditions: in vivo
[6] = test system: Canis familiaris; experiment: Cardiotoxicity in Beagle dog assessed as change in cardiac contractility pressure at 5 mg/kg, iv; format: toxicity, organism-based, Canis lupus familiaris, Heart; set-up: dose 5 mg/kg, route intravenous; conditions: in vivo
[7] = test system: Canis familiaris; experiment: Cardiotoxicity in Beagle dog assessed as change in cardiac output pressure at 5 mg/kg, iv; format: toxicity, organism-based, Canis lupus familiaris, Heart; set-up: dose 5 mg/kg, route intravenous; conditions: in vivo
[8] = test system: Canis familiaris; experiment: Cardiotoxicity in Beagle dog assessed as change in femoral blood flow at 5 mg/kg, iv; format: toxicity, organism-based, Canis lupus familiaris; set-up: dose 5 mg/kg, route intravenous; conditions: in vivo
[9] = test system: Canis familiaris; experiment: Cardiotoxicity in Beagle dog assessed as prolongation of QTc interval at 5 mg/kg, iv; format: toxicity, organism-based, Canis lupus familiaris; set-up: dose 5 mg/kg, route intravenous; conditions: in vivo
[10] = Cmax in Beagle dog at 5 mg/kg, iv; format: ADME, organism-based, Canis lupus familiaris; set-up: dose 5 mg/kg, route intravenous; conditions: in vivo
[11] = test system: Rattus norvegicus; experiment: Inhibition of D-[Trp34]NPY-induced acute food intake in Sprague-Dawley rat at 0.3 mg/kg, po pretreated 2 hrs prior to D-[Trp34]NPY challenge measured after 2 hrs; format: functional
Summary of the method: (§1)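 SD rats (10-15 weeks) with stereotaxic third-ventricle cannula, tested ≥1 wk post-surgery in light cycle. Oral dose in 0.5% methylcellulose, then 2 h later D-Trp34NPY 1 µg/0.4 µL in aCSF into third ventricle; food intake over 2 h. Mean ± SEM, n = 5-9; Dunnett's test versus agonist-only group.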

[12] = Octanol-water distribution coefficient, log D at pH 7.4; format: physicochemical
[13] = Metabolic stability in rat hepatocytes assessed as hepatic clearance by serum incubation method; format: ADME, cell-based, Liver, Hepatocyte
[14] = Plasma concentration in Sprague-Dawley rat at 10 mg/kg, po after 2 hrs; format: ADME, organism-based; set-up: dose 10 mg/kg, route oral
Summary of the method: (§2)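 Male SD rats (7-10 weeks, 200-400 g) dosed orally at 10 mg/kg in 0.5% methylcellulose; at 2 h aortic blood taken under isoflurane. Plasma, brain homogenate (sonicated in water) and CSF deproteinized with 3-fold ethanol plus internal standard, -20 °C 20 min, centrifuged; LC/MS/MS with relative calibration curve. Mean, n = 2-3.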

[15] = test system: Brain; experiment: Drug level in Sprague-Dawley rat brain at 10 mg/kg, po after 2 hrs; format: ADME, organism-based; set-up: dose 10 mg/kg, route oral; conditions: in vivo; summary of the method: as §2
[16] = test system: Cerebrospinal fluid; experiment: Drug level in Sprague-Dawley rat cerebrospinal fluid at 10 mg/kg, po after 2 hrs; format: ADME, organism-based; set-up: dose 10 mg/kg, route oral; conditions: in vivo, 2 h; summary of the method: as §2
[17] = Ratio of drug level from brain to plasma in Sprague-Dawley rat at 10 mg/kg, po after 2 hrs; format: ADME, organism-based; set-up: dose 10 mg/kg, route oral; summary of the method: as §2
[18] = target: T1, Neuropeptide Y receptor type 1 (Homo sapiens, UniProt P25929); experiment: Binding affinity to human neuropeptide Y1 receptor
T1 sequence (P25929 whole entry): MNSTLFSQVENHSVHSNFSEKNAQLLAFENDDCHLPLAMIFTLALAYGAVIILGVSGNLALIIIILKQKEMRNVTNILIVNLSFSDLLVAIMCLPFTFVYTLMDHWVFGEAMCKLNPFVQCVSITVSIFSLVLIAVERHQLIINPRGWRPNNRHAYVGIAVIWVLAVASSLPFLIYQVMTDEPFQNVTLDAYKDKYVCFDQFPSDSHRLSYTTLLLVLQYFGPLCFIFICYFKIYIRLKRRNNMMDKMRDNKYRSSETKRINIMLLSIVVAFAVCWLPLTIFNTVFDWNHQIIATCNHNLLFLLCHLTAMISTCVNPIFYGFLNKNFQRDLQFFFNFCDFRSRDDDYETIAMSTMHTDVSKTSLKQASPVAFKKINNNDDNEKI

[19] = target: T2, Neuropeptide Y receptor type 2 (Homo sapiens, UniProt P49146); experiment: Binding affinity to human neuropeptide Y2 receptor
T2 sequence (P49146 whole entry): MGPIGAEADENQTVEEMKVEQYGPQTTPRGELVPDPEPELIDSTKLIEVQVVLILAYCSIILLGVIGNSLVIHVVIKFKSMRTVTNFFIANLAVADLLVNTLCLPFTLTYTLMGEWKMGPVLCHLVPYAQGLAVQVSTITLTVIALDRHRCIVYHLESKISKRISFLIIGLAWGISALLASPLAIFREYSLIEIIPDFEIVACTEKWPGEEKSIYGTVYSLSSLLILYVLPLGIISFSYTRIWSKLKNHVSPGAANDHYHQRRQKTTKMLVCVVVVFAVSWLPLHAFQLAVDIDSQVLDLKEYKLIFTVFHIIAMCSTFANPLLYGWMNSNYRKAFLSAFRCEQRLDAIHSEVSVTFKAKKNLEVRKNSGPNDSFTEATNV

[20] = target: Neuropeptide Y receptor type 4 (Homo sapiens, UniProt P50391); experiment: Binding affinity to human neuropeptide Y4 receptor
[21] = Plasma clearance in Sprague-Dawley rat plasma at 1 mg/kg, iv administered as single dose; format: ADME, organism-based; set-up: dose 1 mg/kg, route intravenous
[22] = Volume of distribution at steady state in Sprague-Dawley rat at 1 mg/kg, iv and 1 mg/kg, po administered as single dose; format: ADME, organism-based; conditions: in vivo, read-out: Vdss
[23] = AUC (0 to infinity) in Sprague-Dawley rat at 1 mg/kg, po administered as single dose; format: ADME, organism-based; set-up: time infinity, dose 1 mg/kg, route oral; conditions: plasma
[24] = Cmax in Sprague-Dawley rat at 1 mg/kg, iv and 1 mg/kg, po administered as single dose; format: ADME, organism-based; conditions: in vivo
[25] = Plasma clearance in rhesus monkey plasma at 0.3 mg/kg, iv administered as single dose; format: ADME, organism-based, Macaca mulatta; set-up: dose 0.3 mg/kg, route intravenous
[26] = Volume of distribution at steady state in rhesus monkey at 1 mg/kg, po and 0.3 mg/kg, iv administered as single dose; format: ADME, organism-based, Macaca mulatta; conditions: in vivo, read-out: Vdss
[27] = AUC (0 to infinity) in rhesus monkey at 1 mg/kg, po administered as single dose; format: ADME, organism-based, Macaca mulatta; set-up: dose 1 mg/kg, route oral, time infinity; conditions: plasma
[28] = Bioavailability in Sprague-Dawley rat at 1 mg/kg, iv and 1 mg/kg, po administered as single dose; format: ADME, organism-based; conditions: in vivo
[29] = Cmax in rhesus monkey at 1 mg/kg, po and 0.3 mg/kg, iv administered as single dose; format: ADME, organism-based, Macaca mulatta; conditions: in vivo
[30] = Bioavailability in rhesus monkey at 1 mg/kg, po and 0.3 mg/kg, iv administered as single dose; format: ADME, organism-based, Macaca mulatta; conditions: in vivo
[31] = test system: Rattus norvegicus; experiment: Inhibition of D-[Trp34]NPY-induced acute food intake in Sprague-Dawley rat at 1 mg/kg, po pretreated 2 hrs prior to D-[Trp34]NPY challenge measured after 2 hrs; format: functional; summary of the method: as §1
[32] = test system: Mus musculus; experiment: Reduction in body weight in moderately high fat diet-induced obese C57BL/6J mouse model at 10 mg/kg, po qid for 5 days followed by BID for 15 days; format: functional, organism-based; set-up: dose 10 mg/kg
[33] = test system: Mus musculus; experiment: Reduction in body weight in moderately high fat diet-induced obese C57BL/6J mouse model at 3 mg/kg, po qid for 5 days followed by BID for 15 days; format: functional, organism-based; set-up: dose 3 mg/kg
[34] = test system: Rattus norvegicus; experiment: Inhibition of D-[Trp34]NPY-induced acute food intake in Sprague-Dawley rat at 0.1 mg/kg, po pretreated 2 hrs prior to D-[Trp34]NPY challenge measured after 2 hrs; format: functional; summary of the method: as §1

Chain of Neuropeptide Y receptor type 4 (P50391 whole entry): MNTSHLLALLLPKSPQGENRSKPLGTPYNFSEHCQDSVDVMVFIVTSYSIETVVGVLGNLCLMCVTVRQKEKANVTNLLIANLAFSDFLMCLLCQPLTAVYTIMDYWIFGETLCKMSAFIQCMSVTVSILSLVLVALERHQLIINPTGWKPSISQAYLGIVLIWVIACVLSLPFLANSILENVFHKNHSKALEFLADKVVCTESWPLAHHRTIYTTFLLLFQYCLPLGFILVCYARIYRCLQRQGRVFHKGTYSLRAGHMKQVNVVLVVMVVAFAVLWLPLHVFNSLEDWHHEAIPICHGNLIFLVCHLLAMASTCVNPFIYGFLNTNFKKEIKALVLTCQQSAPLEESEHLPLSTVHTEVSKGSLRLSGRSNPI

SMILES: C[C@@H]1NC(c2cc(C#N)ccn2)=N[C@@]1(c1ccc(F)cc1)c1ccc(F)nc1
- Activity [1]: inactive
- Cmax [2]: 12000 nM
- Activity [3]: Non-toxic
- Activity [4]: 28%
- Activity [5]: 29%
- Activity [6]: 50%
- Activity [7]: 46%
- Activity [8]: -32%
- Activity [9]: 7%
- Cmax [10]: 25000 nM
- inhibition in vivo at 0.3 mg/kg [11]: 54%
- logD [12]: 3.2
- CLhep predicted [13]: 18 mL/min/kg
- concentration at 2 h [14]: 2600 nM
- Drug uptake [15]: 7 nmol/g
- Drug uptake [16]: 0.21 µM
- Kp at 2 h [17]: 2.7
- IC50 [18]: > 10 µM
- IC50 [19]: > 10 µM
- IC50 [20]: > 10 µM
- clearance [21]: 20 mL/min/kg
- Vd [22]: 6.2 L/kg
- AUC(0-inf) [23]: 1.8 µM·h
- Cmax [24]: 500 nM
- clearance [25]: 8 mL/min/kg
- Vd [26]: 4.4 L/kg
- AUC(0-inf) [27]: 4.6 µM·h
- bioavailability [28]: 77%
- Cmax [29]: 590 nM
- bioavailability [30]: 76%
- inhibition in vivo at 1 mg/kg [31]: 93%
- Activity [32]: Active
- Activity [33]: Active
- inhibition in vivo at 0.1 mg/kg [34]: 5%
